How the values were obtained:
[1] = target: T1, Glucagon-like peptide 1 receptor (Rattus norvegicus) (UniProt P32301); experiment: Inhibition of [125I]GLP1 (7-36) amide binding to rat GLP1R expressed in HEK293 cells relative to untreated control; type: cell-based; set-up: concentration or dose not given beside the values; settings: concentration not given here
T1 sequence (whole entry): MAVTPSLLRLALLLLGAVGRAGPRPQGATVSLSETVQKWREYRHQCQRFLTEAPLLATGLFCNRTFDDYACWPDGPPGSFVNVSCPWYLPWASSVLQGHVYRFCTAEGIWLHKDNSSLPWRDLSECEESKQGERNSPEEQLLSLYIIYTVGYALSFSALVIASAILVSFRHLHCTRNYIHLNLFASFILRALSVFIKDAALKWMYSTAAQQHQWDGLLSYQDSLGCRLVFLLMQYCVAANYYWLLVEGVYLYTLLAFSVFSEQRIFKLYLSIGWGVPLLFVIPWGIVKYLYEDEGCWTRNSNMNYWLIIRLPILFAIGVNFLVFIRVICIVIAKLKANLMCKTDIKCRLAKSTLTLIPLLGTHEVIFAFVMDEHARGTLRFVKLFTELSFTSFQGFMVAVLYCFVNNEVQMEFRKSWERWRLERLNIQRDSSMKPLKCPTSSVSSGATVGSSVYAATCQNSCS
In short: (§1)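 Membranes (17 μg protein) from HEK293 cells stably expressing rat GLP-1R were preincubated 5 h at 4 °C with FlashBlue beads (150 μg). Then 40 pM [125I]GLP-1(7−36) amide or [125I]Exendin(9−39) was added with aprotinin 2 μg/mL, leupeptin 100 μM and test compound at varied concentrations. Incubated overnight at 4 °C, then bound radioactivity counted. Mean ± SEM of two independent experiments.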

[2] = target: T1, Glucagon-like peptide 1 receptor (Rattus norvegicus); experiment: Inhibition of [125I]Exendin (9-39) binding to rat GLP1R expressed in HEK293 cells; type: cell-based; set-up: concentration or dose not given beside the values; settings: concentration not given here; in short: as §1
[3] = target: T2, Glucagon-like peptide 1 receptor (Rattus norvegicus, UniProt P32301); experiment: Inhibition of [125I]GLP1 (7-36) amide binding to rat GLP1R expressed in HEK293 cells; type: cell-based; in short: as §1
T2 sequence (P32301 whole entry): T1 sequence (whole entry)

[4] = target: T1, Glucagon-like peptide 1 receptor (Rattus norvegicus); experiment: Agonist activity at rat GLP1R expressed in HEK293 cells assessed as stimulation of cAMP levels incubated for 6 hrs by multiple response element/cAMP response element (MRE/CRE)-driven reporter gene assay relative to 10 nM GLP1; type: functional, cell-based
In short: (§2)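 Stable HEK293 line co-expressing rat GLP-1R (pCMV-Tag2B) and a luciferase reporter with 3× MRE plus 1× CRE, seeded at 40000 cells/well and cultured overnight. Compounds in DMSO or GLP-1(7−37) were added for 6 h, then cells were lysed and luciferase read (Steady-Glo). The 10 nM GLP-1 maximum was taken as 100%. Mean ± SEM of two independent experiments; some values come from a single run.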

[5] = target: T2, Glucagon-like peptide 1 receptor; experiment: Agonist activity at rat GLP1R expressed in HEK293 cells assessed as stimulation of cAMP levels incubated for 6 hrs by multiple response element/cAMP response element (MRE/CRE)-driven reporter gene assay; type: functional, cell-based; in short: as §2

| Structure (SMILES) | inhibition [1] [%] | inhibition [2] [%] | IC50 [3] [µM] | Efficacy [4] [%] | EC50 [5] [µM] |
| --- | --- | --- | --- | --- | --- |
| COc1cc([C@H]2[C@](NC(=O)c3ccc(NC(=O)C45CC6CC(CC(C6)C4)C5)cc3)(C(=O)O)[C@@H](c3ccc(OC(=O)c4cccs4)c(OC)c3)[C@]2(NC(=O)c2ccc(NC(=O)C34CC5CC(CC(C5)C3)C4)cc2)C(=O)O)ccc1OC(=O)c1cccs1 | 50.7 | 46.8 | 8 | 6 |  |
| CC(C)(C)OC(=O)Nc1ccc(C(=O)N[C@]2(C(=O)O)[C@H](c3ccc(OC(=O)c4ccccc4)cc3)[C@@](NC(=O)c3ccc(NC(=O)OC(C)(C)C)cc3)(C(=O)O)[C@@H]2c2ccc(OC(=O)c3ccccc3)cc2)cc1 | 13.5 | 6.3 |  | 21.6 |  |
| COc1cc([C@H]2[C@](NC(=O)c3ccc(NC(=O)OC(C)(C)C)cc3)(C(=O)O)[C@@H](c3ccc(OC(C)=O)c(OC)c3)[C@]2(NC(=O)c2ccc(NC(=O)OC(C)(C)C)cc2)C(=O)O)ccc1OC(C)=O | 43.6 | < 15 |  | 43.6 | 8.31 |
| COc1cc([C@H]2[C@](NC(=O)c3ccc(NC(=O)COCc4ccccc4)cc3)(C(=O)O)[C@@H](c3ccc(OC(=O)c4cccs4)c(OC)c3)[C@]2(NC(=O)c2ccc(NC(=O)COCc3ccccc3)cc2)C(=O)O)ccc1OC(=O)c1cccs1 | 57.5 | 45.9 | 1.9 | 12 |  |
| COc1cc([C@H]2[C@](NC(=O)c3ccc(NC(=O)OC(C)(C)C)cc3)(C(=O)O)[C@@H](c3ccc(NC(C)=O)c(OC)c3)[C@]2(NC(=O)c2ccc(NC(=O)OC(C)(C)C)cc2)C(=O)O)ccc1NC(C)=O | 32.5 | 9.4 |  | < 15 | > 20 |
| COc1cc([C@H]2[C@](NC(=O)c3ccc(NC(=O)OC(C)(C)C)cc3)(C(=O)O)[C@@H](c3ccc(OC(=O)Cc4ccccc4)c(OC)c3)[C@]2(NC(=O)c2ccc(NC(=O)OC(C)(C)C)cc2)C(=O)O)ccc1OC(=O)Cc1ccccc1 | 17.5 | 4.8 |  | 26 |  |
| COc1cc([C@H]2[C@](NC(=O)c3ccc(NC(=O)OC(C)(C)C)cc3)(C(=O)O)[C@@H](c3ccc(OCc4ccccc4)c(OC)c3)[C@]2(NC(=O)c2ccc(NC(=O)OC(C)(C)C)cc2)C(=O)O)ccc1OCc1ccccc1 | 10 | 14.3 |  | < 15 | > 20 |
| CC(=O)Nc1ccc([C@H]2[C@](NC(=O)c3ccc(NC(=O)OC(C)(C)C)cc3)(C(=O)O)[C@@H](c3ccc(NC(C)=O)cc3)[C@]2(NC(=O)c2ccc(NC(=O)OC(C)(C)C)cc2)C(=O)O)cc1 | 12.1 | 2.8 |  | < 15 | > 20 |
| CCCC(=O)Nc1ccc(C(=O)N[C@]2(C(=O)O)[C@H](c3ccc(OC(=O)c4cccs4)c(OC)c3)[C@@](NC(=O)c3ccc(NC(=O)CCC)cc3)(C(=O)O)[C@@H]2c2ccc(OC(=O)c3cccs3)c(OC)c2)cc1 | 52.4 | 48.2 | 3.4 | 50 |  |
| COc1cc([C@H]2[C@](NC(=O)c3ccc(NC(=O)Cc4ccccc4)cc3)(C(=O)O)[C@@H](c3ccc(OC(=O)c4cccs4)c(OC)c3)[C@]2(NC(=O)c2ccc(NC(=O)Cc3ccccc3)cc2)C(=O)O)ccc1OC(=O)c1cccs1 | 45.7 | 33.4 | 3.2 | 32 |  |
| COc1cc([C@H]2[C@](NC(=O)c3ccc(NC(=O)C4CCCCC4)cc3)(C(=O)O)[C@@H](c3ccc(OC(=O)c4cccs4)c(OC)c3)[C@]2(NC(=O)c2ccc(NC(=O)C3CCCCC3)cc2)C(=O)O)ccc1OC(=O)c1cccs1 | 58.9 | 54.8 | 1 | 25 |  |
| COc1cc([C@H]2[C@](NC(=O)c3ccc(NC(=O)C(C)C)cc3)(C(=O)O)[C@@H](c3ccc(OC(C)=O)c(OC)c3)[C@]2(NC(=O)c2ccc(NC(=O)C(C)C)cc2)C(=O)O)ccc1OC(C)=O | 34.1 | 35.2 |  | 30 |  |
| CC(C)(C)OC(=O)Nc1ccc(C(=O)N[C@]2(C(=O)O)[C@H](c3ccc(OCc4ccccc4)cc3)[C@@](NC(=O)c3ccc(NC(=O)OC(C)(C)C)cc3)(C(=O)O)[C@@H]2c2ccc(OCc3ccccc3)cc2)cc1 | 21.2 | 9.6 |  | 24.8 |  |
| COc1cc([C@H]2[C@](NC(=O)c3ccc(NC(=O)Nc4cccc(F)c4)cc3)(C(=O)O)[C@@H](c3ccc(OC(=O)c4cccs4)c(OC)c3)[C@]2(NC(=O)c2ccc(NC(=O)Nc3cccc(F)c3)cc2)C(=O)O)ccc1OC(=O)c1cccs1 | 3.2 | 4.7 |  | 7.7 | 2.71 |
| COc1ccc([C@H]2[C@](NC(=O)c3ccc(NC(=O)OC(C)(C)C)cc3)(C(=O)O)[C@@H](c3ccc(OC)cc3)[C@]2(NC(=O)c2ccc(NC(=O)OC(C)(C)C)cc2)C(=O)O)cc1 | 7.45 | 2.4 |  | 7.5 | 9.4 |

More lines, now with the values ahead:

| inhibition [1] [%] | inhibition [2] [%] | IC50 [3] [µM] | Efficacy [4] [%] | EC50 [5] [µM] | Structure (SMILES) |
| --- | --- | --- | --- | --- | --- |
| 55.4 | 30.6 | 2.31 | 61.1 | 0.118 | COc1cc([C@H]2[C@](NC(=O)c3ccc(NC(C)=O)cc3)(C(=O)O)[C@@H](c3ccc(OC(=O)c4cccs4)c(OC)c3)[C@]2(NC(=O)c2ccc(NC(C)=O)cc2)C(=O)O)ccc1OC(=O)c1cccs1 |
| 63.7 | < 15 |  | 63.7 |  | CC(C)(C)OC(=O)Nc1ccc(C(=O)N[C@]2(C(=O)O)[C@H](c3ccc(OC(=O)c4cccs4)cc3)[C@@](NC(=O)c3ccc(NC(=O)OC(C)(C)C)cc3)(C(=O)O)[C@@H]2c2ccc(OC(=O)c3cccs3)cc2)cc1 |
| 89.8 | 70.5 |  | 121 |  | COc1cc([C@H]2[C@](NC(=O)c3ccc(NC(=O)OC(C)(C)C)cc3)(C(=O)O)[C@@H](c3ccc(OC(=O)c4cccs4)c(OC)c3)[C@]2(NC(=O)c2ccc(NC(=O)OC(C)(C)C)cc2)C(=O)O)ccc1OC(=O)c1cccs1 (stereo in doubt) [listing 1 of 2 here] |
|  |  | 1.6 |  | 0.847 | COc1cc([C@H]2[C@](NC(=O)c3ccc(NC(=O)OC(C)(C)C)cc3)(C(=O)O)[C@@H](c3ccc(OC(=O)c4cccs4)c(OC)c3)[C@]2(NC(=O)c2ccc(NC(=O)OC(C)(C)C)cc2)C(=O)O)ccc1OC(=O)c1cccs1 (stereo in doubt; 3) |
| 27.6 | 8.3 |  | < 15 | > 20 | COc1cc([C@H]2[C@](NC(=O)c3ccc(NC(=O)OC(C)(C)C)cc3)(C(=O)O)[C@@H](c3ccc(OC(=O)c4ccco4)c(OC)c3)[C@]2(NC(=O)c2ccc(NC(=O)OC(C)(C)C)cc2)C(=O)O)ccc1OC(=O)c1ccco1 |
| 42 | 56.3 | 4.3 | 16.5 |  | COc1cc([C@H]2[C@](NC(=O)c3ccc(NC(=O)OC(C)(C)C)cc3)(C(=O)O)[C@H](c3ccc(OC(=O)c4cccs4)c(OC)c3)[C@@]2(NC(=O)c2ccc(NC(=O)OC(C)(C)C)cc2)C(=O)O)ccc1OC(=O)c1cccs1 |
| 35.2 | 27.9 | 16.2 | 48 |  | COc1cc([C@H]2[C@](NC(=O)c3ccc(NC(=O)C(C)N)cc3)(C(=O)O)[C@@H](c3ccc(OC(=O)c4cccs4)c(OC)c3)[C@]2(NC(=O)c2ccc(NC(=O)C(C)N)cc2)C(=O)O)ccc1OC(=O)c1cccs1 (some centres undefined) |
|  |  | 0.6 |  | 0.371 | COc1cc([C@H]2[C@](NC(=O)c3ccc(NC(=O)OC(C)(C)C)cc3)(C(=O)O)[C@@H](c3ccc(OC(=O)c4cccs4)c(OC)c3)[C@]2(NC(=O)c2ccc(NC(=O)OC(C)(C)C)cc2)C(=O)O)ccc1OC(=O)c1cccs1 (stereo in doubt) [listing 2 of 2 here] |
| 77.3 | 69.7 | 0.9 | 49 |  | COc1cc([C@H]2[C@](NC(=O)c3ccc(NC(=O)C(C)NC(=O)OC(C)(C)C)cc3)(C(=O)O)[C@@H](c3ccc(OC(=O)c4cccs4)c(OC)c3)[C@]2(NC(=O)c2ccc(NC(=O)C(C)NC(=O)OC(C)(C)C)cc2)C(=O)O)ccc1OC(=O)c1cccs1 (some centres undefined) |
| 59.3 | 52.7 | 8.1 | 38 |  | COc1cc([C@H]2[C@](NC(=O)c3ccc(NC(=O)CO)cc3)(C(=O)O)[C@@H](c3ccc(OC(=O)c4cccs4)c(OC)c3)[C@]2(NC(=O)c2ccc(NC(=O)CO)cc2)C(=O)O)ccc1OC(=O)c1cccs1 |
| 73.4 |  | 1.3 | 68.2 |  | COc1cc([C@H]2[C@](NC(=O)c3ccc(NC(=O)OC(C)(C)C)cc3)(C(=O)O)[C@H](c3ccc(OC(=O)c4cccs4)c(OC)c3)[C@]2(NC(=O)c2ccc(NC(=O)OC(C)(C)C)cc2)C(=O)O)ccc1OC(=O)c1cccs1 |
